Data as given in ChEMBL document CHEMBL4513216, “Probing the Open Global Health Chemical Diversity Library for Multistage-Active Starting Points for Next-Generation Antimalarials” (ACS Infect Dis, 2020).

assay: Toxicity liver stage against HepG2, at 10uM; format: cell-based; design: test concentration 10 uM, cell line HepG2-A16-CD81EGFP; conditions: human, HepG2-A16-CD81EGFP cells; read-out: INHIBITION
Summary of the method: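 Uninfected HepG2-A16-CD81EGFP cells, 3 × 10^3 per well, 1536-well, plated on prespotted compound at 10 μM final, parasite-free screening media added to match infected plates; puromycin 10 μM positive, DMSO 0.5% negative; run in parallel with 48 h PbLuc assay at 37 °C, 5% CO2; viability by CellTiter-Glo luminescence, normalized to controls.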

Compared with `CC(=O)c1c(C)nn(S(=O)(=O)c2ccc(C)c(C)c2)c1C`, `Cc1ccc(OCC(=O)Nc2cc(C(=O)O)cc(S(C)(=O)=O)c2)cc1C` is higher in cytotoxicity at 10 µM: -8.46% for the first, -4.95% for the second.

Compared with `N#Cc1cnc(N2Cc3cnn(Cc4ccc(F)cc4)c3C2)nc1N`, `CN(C)C(=O)CN1CCC(c2cccc(Cc3ccc(F)cc3)n2)CC1` is lower in cytotoxicity at 10 µM: 4.84% for the first, -22.3% for the second.

Going from `COc1ccc(OCc2cc(C(=O)N3CCCCO3)n[nH]2)c(Cl)c1` to `COc1cccc2c1OCCCN(Cc1ccc(C(N)=O)c(=O)[nH]1)C2`, the cytotoxicity at 10 µM falls from 8.15% to 4.82%.

First: N#Cc1cc(NS(=O)(=O)CC2CCCCO2)ccc1F (stereo not given)
Second: CC(=O)Nc1cc(F)c(S(=O)(=O)N(C)CC2CCC2)c(F)c1
The cytotoxicity at 10 µM of the first is higher: -14.1% for the first, -54.4% for the second.

First: COc1cc(C2SCC(=O)Nc3ccsc32)cc(OC)c1OC (stereo not given)
Second: CCn1c(C2CCCN(Cc3cc(F)ccc3OC)C2)nn(C)c1=O (stereo not given)
The cytotoxicity at 10 µM of the first is higher: -1.88% for the first, -4.12% for the second.

Compared with `COc1nn(C)c2c1CCCN(S(=O)(=O)c1cccc(F)c1)C2`, `COc1ccccc1C(=O)Nc1nc2c(s1)CN(S(=O)(=O)C1CC1)CC2` is higher in cytotoxicity at 10 µM: -129% for the first, -11.7% for the second.

Going from `Cc1ncc(C(=O)NCCNc2ncccc2C#N)s1` to `O=C(NCCNc1ccc(Br)cn1)c1ccc(O)cc1`, the cytotoxicity at 10 µM rises from -8.18% to 0.612%.

First: Fc1ccccc1CC1CCN(Cc2ccccn2)CC1
Second: c1ccc(CN2C[C@@H]3OCCN(c4cccnc4)[C@@H]3C2)nc1
The cytotoxicity at 10 µM of the first is higher: 2.25% for the first, -72.8% for the second.

Compared with `CC(CCc1ccccc1F)C(=O)NS(C)(=O)=O` (stereo not given), `O=C(NS(=O)(=O)c1ccc(F)c(F)c1)c1cscn1` is lower in cytotoxicity at 10 µM: 3.12% for the first, -5.64% for the second.

First: CC(NCCN1CCN(C(=O)C2CCCC2)CC1)c1nccs1 (stereo not given)
Second: CN1CCN(C[C@H]2CC[C@@H](Cc3ccc(CN4CCCC4)cc3)O2)CC1
The cytotoxicity at 10 µM of the first is higher: -0.513% for the first, -7.32% for the second.

First: CC(=O)N(C)Cc1ccc(OCc2cccs2)cc1
Second: O=C(c1ccc[nH]1)N(Cc1ccc(O)cc1)CC1CC1
The cytotoxicity at 10 µM of the first is higher: 12.4% for the first, 8.43% for the second.

Compared with `Cc1cccc(-c2nc(CNC3CCc4nc(C)nn4C3)no2)c1` (stereo not given), `CC(=O)NCc1ccc(C(=O)NC2CCc3nc(C)cn3C2)o1` (stereo not given) is higher in cytotoxicity at 10 µM: -4.3% for the first, -3.81% for the second.

Going from `CN(C)CCN1CCOCC2(CCCN(C(=O)c3ccoc3)C2)C1` (stereo not given) to `CN(C)CCN1C(=O)CCC12CCN(C(=O)CC1CC1)CC2`, the cytotoxicity at 10 µM falls from 4.87% to 3.35%.

Going from `CCCOC(C)C(=O)N1CCC(O)(c2ccc3nc(C)ccc3c2)CC1` (stereo not given) to `Cc1cc(C(=O)N2CCN(c3nc4ccccc4s3)CC2)no1`, the cytotoxicity at 10 µM falls from 1.12% to -110%.

Compared with `Cc1n[nH]c2nc(-c3ccccc3O)cc(C(=O)O)c12`, `CCN(C(=O)c1cc(C)nc2ccccc12)C1CC(=O)NC1=O` (stereo not given) is higher in cytotoxicity at 10 µM: -1.55% for the first, 3.04% for the second.

Going from `Cc1cccc(-c2ccc(C(=O)NCC3CCCOC3)c(=O)[nH]2)c1` (stereo not given) to `Cc1cc(C)c(CNC(=O)NCCOc2ccc3c(c2)CCC3)c(=O)[nH]1`, the cytotoxicity at 10 µM falls from -15.7% to -23.3%.

Going from `c1cnc(N2CCC(c3cc4cccnc4[nH]3)CC2)nc1` to `COc1cc(CCC(=O)N2CCC(c3cc4ncccc4[nH]3)CC2)on1`, the cytotoxicity at 10 µM rises from -7.28% to 3.78%.

Compared with `CSC1(CNC(=O)NCc2sccc2C)CCOCC1`, `O=C(CNC(=O)C1(c2ccc(F)cc2F)CCC1)Nc1cccnc1` is higher in cytotoxicity at 10 µM: -49.6% for the first, -5.82% for the second.

First: CCOCCN1CCN(CC(O)c2ccc(C)c(C)c2)CC1 (stereo not given)
Second: CCN1CCN(C)C2(CCN(Cc3ccc(C)o3)CC2)C1=O
The cytotoxicity at 10 µM of the first is higher: -6.33% for the first, -7.1% for the second.

Going from `COc1cc(CCC(=O)N2CCC(c3cnccn3)CC2)on1` to `COCCC(=O)N1CCC(c2noc3nc(C)cc(C(F)(F)F)c23)CC1`, the cytotoxicity at 10 µM rises from 3.1% to 4.45%.

Compared with `Cc1ccccc1CSc1nc(N)cc(N2C[C@H](O)[C@@H](N(C)C)C2)n1`, `Cc1cc(N2CCN(Cc3ccccc3)CC(O)C2)cc(C)n1` (stereo not given) is lower in cytotoxicity at 10 µM: 17.3% for the first, -17.4% for the second.

Going from `CC(=O)N1CCC(NC(=O)c2ccccc2-n2cnnn2)CC1` to `Cc1nonc1CC(=O)N1C[C@H]2CC[C@@H](C1)N(Cc1ccccc1)C2=O`, the cytotoxicity at 10 µM falls from 6.87% to -11.6%.

Compared with `Cc1nc2sc(C(=O)N3CCNC(=O)C3)c(C)c2c(=O)[nH]1`, `O=C(NCCN1CCNCC1)c1nc2ccccc2c(=O)[nH]1` is higher in cytotoxicity at 10 µM: 4.13% for the first, 8.19% for the second.

First: Cn1ccnc1NC[C@@H]1CCC[C@@H]2CN(Cc3nccs3)C[C@@H]21
Second: COCCN1C[C@@H]2CCCO[C@@H]2[C@H](N(C)Cc2ccco2)C1
The cytotoxicity at 10 µM of the first is higher: 14% for the first, -0.388% for the second.

Going from `CC(C)n1cnnc1CN1CCC2(CCCN(C3CCCCC3)C2=O)C1` (stereo not given) to `Cc1cc(C2CCC2)nc(NCC(C)(C)N2CCCC2)n1`, the cytotoxicity at 10 µM rises from -123% to -0.21%.

First: O=C(C1=CCCC1)N1CCO[C@H]2[C@@H](Oc3ccccn3)CC[C@@H]21
Second: O=C(c1cscn1)N1CCO[C@H]2[C@@H](Oc3ccccn3)CC[C@@H]21
The cytotoxicity at 10 µM of the first is higher: 0.179% for the first, -109% for the second.

First: Cc1cnc(C)c(N2CCCC(C/C=C/c3ccccc3)(C(=O)O)C2)n1 (stereo not given)
Second: CCOC(=O)CCC(=O)N1CC(c2nc(Cc3ccccc3)no2)C1
The cytotoxicity at 10 µM of the first is higher: 9.42% for the first, -2.42% for the second.

Compared with `Cc1ccc(CN2Cc3ccccc3OC3(CCC(CO)CC3)C2)o1` (stereo not given), `CN(Cc1noc2c1CCCC2)C(=O)C1Cc2ccccc2CN1C` (stereo not given) is higher in cytotoxicity at 10 µM: -13.7% for the first, 4.74% for the second.

Compared with `COC(=O)CCNC(=O)c1c[nH]cc1-c1ccccc1OC`, `O=C(CNC(=O)c1ccccc1Cl)Nc1nccs1` is lower in cytotoxicity at 10 µM: 6.17% for the first, -3.09% for the second.

Compared with `Cc1ccc(C(CCNCCCN(C)C)C2CCOC(C)(C)C2)cc1` (stereo not given), `CN(C)CCN1CC(C(=O)NCc2ccc(C#N)cc2)CC1=O` (stereo not given) is lower in cytotoxicity at 10 µM: -3.32% for the first, -6.02% for the second.

Compared with `CCC(=O)N1CCCCC1c1nc(O)c2c(n1)CN(S(=O)(=O)CC)CC2` (stereo not given), `Cc1nc(-c2cccc(N3CCC(N4CCCC4)CC3)c2)cs1` is lower in cytotoxicity at 10 µM: 1.7% for the first, -17.2% for the second.

First: Cn1ccnc1C(O)c1ccccc1N1CCN(Cc2cccs2)CC1 (stereo not given)
Second: Cn1c(Cn2cccn2)nnc1C1CCN(Cc2cccnc2N)CC1
The cytotoxicity at 10 µM of the first is higher: 5.03% for the first, -9.12% for the second.

Compared with `O=S(=O)(C1CC1)N1CCC2(CC1)CC(Oc1cccnc1)CO2` (stereo not given), `CO[C@H]1CC[C@H]2[C@H]1OCCN2C(=O)CCOc1ccccc1` is lower in cytotoxicity at 10 µM: -2.27% for the first, -95% for the second.

Going from `Cc1cc(O)c(OCC(=O)/N=c2\[nH]c(C)cs2)cn1` to `CCN(CCNC(=O)c1cccc(C)c1C)C1CC1`, the cytotoxicity at 10 µM falls from 6.36% to 3.43%.

Compared with `O=C(CC(F)(F)F)N1C[C@H]2CCN[C@H]2C1`, `CC(C)[C@H]1CN(C(=O)CO)C[C@@H]1N(C)C` is higher in cytotoxicity at 10 µM: 2.95% for the first, 7.1% for the second.

Going from `COCC1CN(C(=O)c2cccn2C)Cc2cnn(C)c21` (stereo not given) to `COc1ccccc1CC(NC(=O)N1CCOCC1)C(C)C` (stereo not given), the cytotoxicity at 10 µM falls from 7.43% to 4.29%.

Compared with `NC(=O)C(NC(=O)COCCc1ccccc1)c1ccccc1F` (stereo not given), `CC(NC(=O)Nc1ccc(-n2cncn2)cc1)C(=O)NC(C)(C)C` (stereo not given) is higher in cytotoxicity at 10 µM: -11% for the first, 3.92% for the second.

Going from `CC(C)c1nc(CCN(C)C(=O)C2COc3ccccc3C2)no1` (stereo not given) to `CCc1csc(CNC(=O)C(CC)n2cccn2)n1` (stereo not given), the cytotoxicity at 10 µM falls from 4.31% to -0.651%.

Compared with `CSC(CNS(=O)(=O)c1cnn(C)c1)c1cccc(Cl)c1` (stereo not given), `CC(C#N)CNC(=O)Nc1ccc(Br)cc1` (stereo not given) is lower in cytotoxicity at 10 µM: 4.63% for the first, 1.44% for the second.

Going from `CO[C@@H]1CC[C@H]2[C@H]1OCCN2C(=O)c1ccco1` to `COc1ccc([C@@H]2NC(=O)N[C@H]3OCCC[C@H]32)cc1`, the cytotoxicity at 10 µM rises from -148% to 1.49%.
